Results taken from ChEMBL document CHEMBL1137455, “Replacement of the lactone moiety on podophyllotoxin and steganacin analogues with a 1,5-disubstituted 1,2,3-triazole via ruthenium-catalyzed click chemistry” (Bioorg Med Chem, 2007).
Activity calls are given as the source filed them. The rule behind the calls is not given here.

What was measured:
[1] = tested on: SH-SY5Y; test: Cytotoxicity against SH-SY5Y cells assessed as cell viability upto 100 uM after 48 hrs by MTT method; type: functional, cell-based; conditions: Homo sapiens
Summary of the method: (§1)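 SH-SY5Y human neuroblastoma cells exposed to compounds for 48 h; viability read by MTT; dose–response curves; highest concentration tested 100 μM.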

[2] = tested on: SH-SY5Y; test: Cytotoxicity against SH-SY5Y cells assessed as cell viability after 48 hrs by MTT method; type: functional, cell-based; conditions: Homo sapiens; summary of the method: as §1
[3] = molecular target: Tubulin (Homo sapiens) (UniProt P68371+Q9H4B7+P0DPH7+P68366+Q13509+Q71U36+P04350+Q3ZCM7+P07437+P68363+Q9BQE3+Q6PEY2+Q13885+Q9BVA1+Q9BUF5); test: Induction of tubulin depolymerization after 16 hrs; type: protein-complex assay
Summary of the method: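 Cells treated 16 h with tubulin-disrupting agents; proteins harvested in presence of paclitaxel to fix polymerized and unpolymerized tubulin; soluble (non-polymerized) and pellet (polymerized) fractions run on SDS-PAGE and immunoblotted with monoclonal mouse anti-tubulin antibody.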

[4] = tested on: SH-SY5Y; test: Cytotoxicity against SH-SY5Y cells assessed as cell viability above 10 uM after 48 hrs by MTT method; type: functional, cell-based; conditions: Homo sapiens; summary of the method: as §1

Structure (SMILES)	Activity [1]	IC50 [2] [µM]	Activity [3]	further results
COc1cc(Cc2cnnn2Cc2ccc3c(c2)OCO3)cc(OC)c1OC	Not toxic			
COc1cc(C2c3cc4c(cc3Cn3nncc32)OCO4)cc(OC)c1OC (racemic)		1.5	Active	
COc1ccc(/C=C\c2cc(OC)c(OC)c(OC)c2)cc1O			Active	
CC(=O)O[C@H]1C(=O)[C@@]2(C)[C@H]([C@H](OC(=O)c3ccccc3)[C@]3(O)C[C@H](OC(=O)[C@H](O)[C@@H](NC(=O)c4ccccc4)c4ccccc4)C(C)=C1C3(C)C)[C@]1(OC(C)=O)CO[C@@H]1C[C@@H]2O			inactive	
COc1cc2c(c(OC)c1OC)-c1cc3c(cc1Cc1cnnn1C2)OCO3		1.1		
COc1cc(C(O)c2cnnn2Cc2ccc3c(c2)OCO3)cc(OC)c1OC (stereo unspecified)	Not toxic			
COc1cc2c(c(OC)c1OC)-c1cc3c(cc1Cn1nncc1C2)OCO3				Activity [4]: Toxic
COc1cc(Cn2nncc2Cc2ccc3c(c2)OCO3)cc(OC)c1OC	Not toxic			
COc1cc([C@@H]2c3cc4c(cc3[C@H](O)[C@H]3COC(=O)[C@H]23)OCO4)cc(OC)c1OC [PODOFILOX]		0.007	Active	
